This is a sample that favours compounds with a hit; in the whole collection about 9.8% have one here.
m-calpain inh: calpain II (pig) inhibition; purified calpain II, fluorogenic peptide substrate, 30 min; inhibition, % at 16 µM; 220,000 tested, 0.37% active; AID 1236;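 active = inhibition above about 50%, limit read from the data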
WT yeast gro inh: growth inhibition of WT yeast, mitochondrial fusion screen; 190,000 tested, 2.1% active; inhibition, % at 10 µM; AID 1362; mitochondrial fusion phenotypic screen, WT strain; in the data active = inhibition above about 58%; tested in S. cerevisiae
PMI act hi M6P: activators of human phosphomannose isomerase at near-saturating mannose 6-phosphate; coupled PMI enzyme assay, resazurin fluorescence, 20 min; active compounds read high; 1 = untreated enzyme, 0 = substrate-free blank; activation factor at 20 µM; 190,000 tested, 0.34% active;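 active = activation factor of 2 or more at 20 µM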
Target sequence (P34949 whole entry, looked up): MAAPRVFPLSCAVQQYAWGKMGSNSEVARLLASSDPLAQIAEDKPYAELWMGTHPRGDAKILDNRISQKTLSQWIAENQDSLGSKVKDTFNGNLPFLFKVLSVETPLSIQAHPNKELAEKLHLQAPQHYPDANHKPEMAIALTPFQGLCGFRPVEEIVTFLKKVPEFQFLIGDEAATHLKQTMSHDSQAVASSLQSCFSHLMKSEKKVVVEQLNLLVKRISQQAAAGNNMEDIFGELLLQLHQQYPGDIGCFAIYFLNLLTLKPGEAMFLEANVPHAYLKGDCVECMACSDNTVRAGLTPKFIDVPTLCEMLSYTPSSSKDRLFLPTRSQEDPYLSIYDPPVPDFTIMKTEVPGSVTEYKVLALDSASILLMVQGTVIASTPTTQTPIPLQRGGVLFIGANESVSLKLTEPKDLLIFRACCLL
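Test system: human PMI in coupled enzyme assay; Input: PMI at 15 ng/mL final; Medium: HEPES buffer, pH 7.4; Schedule: 20 min incubation at room temperature; Technique: resorufin fluorescence at Ex 544/Em 590 nm; Compound: 20 µM single dose; Probe or stimulus: Near-saturating mannose-6-phosphate, 1.0 mM.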
PMI act: phosphomannose isomerase (human) activation; P34949; activation factor at 20 µM; purified human PMI, coupled resazurin fluorescence, 20 min; active compounds read high; 1 = vehicle control, 0 substrate-free wells; 190,000 tested, 0.005% active;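 active = activation factor of 2 or more at 20 µM, relative to plate controls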
Rad51 HR inh: blocks human Rad51 in homologous recombination | AID 1385 | 200,000 tested, 0.085% active | Q06609 | inhibition, % at 10 µM | hRad51 DNA strand exchange, fluorescence dequenching;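 active = inhibition above 40% at the single screening dose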;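 note: 0% = DMSO control wells and 100% = blanks with heterologous ssDNA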
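Material: hRad51 filaments on single-stranded DNA; Reagent: Donor/quencher-labelled 47-bp dsDNA substrate; Compound: 10 µM final, single point; Schedule: 37 °C 15-min filament assembly, 30-min compound preincubation, 15-min exchange; Technique: FRET fluorescence, excitation 485 nm, emission 520 nm; Benchmarks: control wells and blank wells on each plate.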
Lmaj promast: reduces viability of Leishmania major promastigotes; resazurin fluorescence viability; inhibition, % at 10 µM; 200,000 tested, 9% active; AID 1063; in the data active = inhibition above about 50%;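 note: promastigotes grown with compound for 44 hours at 28 °C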
Numbers without * were called inactive; nt = not tested or not shown.

SMILES	m-calpain inh	WT yeast gro inh	PMI act hi M6P	PMI act	Rad51 HR inh	Lmaj promast
CC1(c2cc([N+](=O)[O-])cc([N+](=O)[O-])c2)CC(C)(C)N(C(=O)c2ccccc2)c2ccccc21 (stereo not drawn)	-30.0	40.5	0.9	0.9	-2.3	97.8*
CC(=O)Nc1ccc(Nc2cc(C(C)C)nc3c(-c4ccccc4)c(C)nn23)cc1	-22.4	nt	nt	nt	10.6	nt
CC1(C)C2CCC1(CS(=O)(=O)Nc1ccc(S(=O)(=O)N3CCCC3)cc1)C(=O)C2 (stereo not drawn)	-7.3	4.6	0.9	0.8	-3.0	50.3*
COc1ccc(-c2cc(=O)c3ccccc3o2)cc1	-377.2	nt	nt	nt	1.1	nt
CCCCOc1ccc(C(=O)CCN2CCOCC2)cc1	31.8	25.4	1.1	1.1	-4.0	75.8*
COc1cc(OC)c(CN2CCC(CO)(CCOc3ccccc3)CC2)c(OC)c1	-2.7	3.6	1	1.1	3.7	2.2
CC(NCC(O)c1ccc([N+](=O)[O-])cc1)C12CC3CC(CC(C3)C1)C2 (stereo not drawn)	22.7	nt	nt	nt	6.9	nt
O=C(Nc1nccs1)C1CCN(S(=O)(=O)c2c(Cl)cccc2Cl)CC1	3.5	10.2	1	0.9	3.7	-3.7
Cc1cc(N2CCN(Cc3nc(-c4ccc(F)cc4)oc3C)CC2)cc(C)n1	-6.7	13.2	0.9	0.8	20.9	92.7*
Cc1ccc(C(=O)c2cc([N+](=O)[O-])ccc2N2CCN(C)CC2)cc1	16.5	1.8	1	0.9	0.4	10.8
CCOC(=O)CN(Cc1sccc1C)C(=O)Nc1ccc(OC)cc1OC	-9.0	-11.1	1	1	-1.5	-1.4
CCOC(=O)C1=C(C)N=C2c3ccccc3C(=O)C2C1c1ccc(C)cc1 (stereo not drawn)	8.6	3.7	1.5	1.2	1.0	5.1
CCCCNC(=S)N(C)/N=C/c1c(C)[nH]c2ccccc12	-9.1	-2.1	0.9	0.9	-2.9	55.8*
Cc1ccccc1NC(=S)N(CCCN1CCOCC1)Cc1cccnc1	-1.8	1.1	1	1	7.0	5.4
O=C(CSc1nnc(-c2ccccc2)c(-c2ccccc2)n1)Nc1ncc(Cl)cc1Cl	-35.0	35.7	0.9	0.8	-17.1	41.4
NNC(=O)C1CCCN1S(=O)(=O)c1ccc(Cl)cc1 (stereo not drawn)	-16.4	-9.5	1	1	2.1	11.2
CCOC(=O)c1c(C)[nH]c(C(=O)OCC(=O)Nc2cc(Cl)ccc2OC)c1C	-9.6	85.4*	1.1	1	-3.1	2.8
Cc1csc(NC(C)c2nc3cc(C(F)(F)F)ccc3n2CCCO)n1 (stereo not drawn)	nt	nt	nt	nt	0.3	nt
COc1ccc(NC(=O)CN(c2ccccc2)S(=O)(=O)N(C)C)cc1Cl	1.9	11.5	1	1	-7.6	9.1
O=C(NNC(=O)C1[C@H]2CCCC[C@@H]12)Nc1cccc2ccccc12 (stereo partly drawn)	10.3	nt	nt	nt	nt	nt
Cc1ccccc1-n1c(SCC(=O)Nc2ccccc2)nc2nc3c(cc2c1=O)CCCC3	-49.7	5.2	1	0.9	2.8	97.8*
Cn1nc([N+](=O)[O-])nc1Sc1nnnn1-c1ccc(C(=O)O)cc1	-28.2	-10.3	0.8	0.9	13.8	2.4
CCN1CCc2nc(NC(=O)CC(c3ccccc3)c3ccccc3)sc2C1	-59.4	17.8	1	1.1	0.5	55.5*
COc1cc(OC)cc(C(=O)NNC(=O)c2ccccn2)c1	-0.3	-12.6	0.9	0.7	-5.0	93.0*
CCOC(=O)C1=C(C)NC(C)=C(C(=O)OCC)C1C(=O)OCC(=O)N1CCc2ccccc21	-43.6	14.0	1.1	1.1	-3.6	97.4*
SMILES	m-calpain inh	WT yeast gro inh	PMI act hi M6P	PMI act	Rad51 HR inh	Lmaj promast
CCC(=O)Nc1ccc(C(=O)NCc2ccccn2)cc1	-6.4	3.6	1.4	1.3	-5.7	-1.9
COc1cccc(CC(Cc2nc3ccccc3[nH]2)c2nc3ccccc3[nH]2)c1 (stereo not drawn)	5.1	-3.0	0.8	0.9	7.3	68.5*
CN(C(=O)CSc1nnc(-c2cccnc2)n1-c1ccccc1F)C1CCS(=O)(=O)C1 (stereo not drawn)	14.5	-8.1	1	1	14.2	-7.6
N#Cc1cc(-c2ccccc2)nc(NN)n1	10.0	nt	nt	nt	nt	nt
O=C1NC(Cc2ccccc2)C(=O)N1CC(=O)N1CCCc2ccccc21 (stereo not drawn)	-20.3	2.3	1.1	1.1	8.1	0.8
CCN(CC)c1ccc(/C=N/NC(=O)c2cccc(S(=O)(=O)N3CCOCC3)c2)cc1	-152.5	-56.1	0.8	0.9	-3.0	72.8*
CCOc1ccc(NCc2nc3ccccc3n2CCOc2ccccc2)cc1	41.2	32.5	0.7	0.9	30.1	72.3*
CCCCCCCOC1(c2ccccc2)OC(=O)c2ccccc21 (stereo not drawn)	-8.3	54.9	0.9	0.9	nt	-1.2
Cc1nnc(NC(=O)c2sc3nc(-c4cccs4)cc(C(F)(F)F)c3c2N)s1	-205.6	70.5*	1	1	18.0	-2.6
COc1ccccc1C(=O)/C=C/c1ccc(N2CCCCC2)c([N+](=O)[O-])c1	0.1	-0.6	1	0.9	4.6	98.3*
COc1ccc(Br)cc1C(=O)Nc1ccc(Cc2ccncc2)cc1	-8.4	-5.7	1	1	nt	81.4*
CCCc1c(C)nn(-c2ncccc2[N+](=O)[O-])c1C	-9.2	3.2	1	1	8.6	-4.8
CC1(C)CC(=O)c2c(nc3ccccc3c2N)C1	-35.5	-3.3	0.9	0.9	-1.4	46.6
Cc1ccc(Cl)cc1N1CCN(c2cccc[n+]2C)CC1	0.8	10.7	0.8	0.7	1.8	73.6*
O=S(=O)(c1ccc2nc(SCc3ccc(Cl)cc3)[nH]c2c1)N1CCOCC1	16.4	6.9	1.1	1.1	-6.8	81.3*
O=C(CCCN1CCOCC1)c1ccc2c(c1)OCCO2	-31.1	9.8	1	0.9	9.6	89.5*
S=C(Nc1ccc(Cl)cc1)NC1CC2CCC(C1)N2Cc1ccccc1 (stereo not drawn)	10.4	32.3	1	1	nt	99.7*
CC1=NN(C(N)=S)C(=O)C1N=Nc1c(C)cc(C)cc1C (stereo not drawn)	-6.9	60.6*	1.1	1	-5.5	11.7
Cc1ccc(CNCC(=O)Nc2ccc(C)cc2Br)cc1	33.0	16.9	1.1	1.1	-8.9	-4.1
CCCOC(=O)/C(=C\C=C\c1ccco1)NC(=O)c1ccccc1	-17.9	1.3	1.8	1.6	-6.8	18.5
COc1ccc(/C=N/NC(=O)c2ccc(COc3ccccc3Cl)o2)c(OC)c1C	20.2	-5.9	1	1.1	-2.0	55.5*
CC1(C)Cc2c(c(N3CCCCC3)[nH]c(=S)c2C#N)CS1	11.9	5.7	1	1	1.5	10.0
Cc1ccc(NC(=S)N(Cc2cccs2)Cc2cc3cc(C)cc(C)c3[nH]c2=O)cc1	-23.7	6.2	1.1	1	3.2	94.9*

Screens: PubChem BioAssay, several laboratories
